For the experiment, the target named is T1, Acid ceramidase (Homo sapiens, UniProt Q13510).
T1 sequence (Q13510 whole entry): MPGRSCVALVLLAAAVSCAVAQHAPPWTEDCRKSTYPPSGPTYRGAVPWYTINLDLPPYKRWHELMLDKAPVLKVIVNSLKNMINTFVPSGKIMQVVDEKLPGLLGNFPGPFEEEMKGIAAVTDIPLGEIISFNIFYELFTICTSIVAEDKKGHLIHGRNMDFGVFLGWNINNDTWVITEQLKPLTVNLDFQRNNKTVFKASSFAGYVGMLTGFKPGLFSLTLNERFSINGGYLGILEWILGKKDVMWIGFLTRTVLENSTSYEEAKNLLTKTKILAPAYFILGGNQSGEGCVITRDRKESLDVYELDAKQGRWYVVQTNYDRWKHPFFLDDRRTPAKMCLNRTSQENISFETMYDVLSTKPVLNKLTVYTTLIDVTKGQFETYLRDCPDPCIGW
Put plainly: Time-dependent inhibition of human acid ceramidase expressed in HEK293 cells using Rbm14-12 as substrate by fluorescence assay. The gist of the method: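 hAC-enriched lysates with fluorogenic substrate Rbm 14-12; vehicle 1% DMSO; time-dependent inhibition analysed for ki/KI and ki; two independent experiments, each in two technical replicates.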

One may read the kinact as the maximal first-order rate at which the target is inactivated.

`CC(C)CNC(=O)n1c(=O)oc2cc(C3CCN(C)CC3)ccc21`: the inactivation rate constant (kinact) came to 0.0025 s⁻¹.

The values are drawn from BindingDB's records for doi:10.1021/acs.jmedchem.9b02004 (University of Illinois At Chicago, 2020).
